# Shown are actives, neighbours in structure and some others; about 2.3% of the full set was active somewhere.
# TRPC6 activator – mouse TRPC6 channel activators, primary screen, cell-based, HEK293, membrane potential dye | HEK293-TRPC6 membrane potential dye fluorescence; active compounds read high | AID 2550, 2010 | B-score at 10 µM | 310,000 compounds, 0.13% hits | Short transient receptor potential channel 6 (Mus musculus), Q61143;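 active = B-score of the integrated fluorescence ratio above library mean plus 3 SD, and starting fluorescence ratio within library mean plus 5 SD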;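 also: higher score means more depolarization so channel activation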
# Target sequence (Q61143 whole entry, looked up): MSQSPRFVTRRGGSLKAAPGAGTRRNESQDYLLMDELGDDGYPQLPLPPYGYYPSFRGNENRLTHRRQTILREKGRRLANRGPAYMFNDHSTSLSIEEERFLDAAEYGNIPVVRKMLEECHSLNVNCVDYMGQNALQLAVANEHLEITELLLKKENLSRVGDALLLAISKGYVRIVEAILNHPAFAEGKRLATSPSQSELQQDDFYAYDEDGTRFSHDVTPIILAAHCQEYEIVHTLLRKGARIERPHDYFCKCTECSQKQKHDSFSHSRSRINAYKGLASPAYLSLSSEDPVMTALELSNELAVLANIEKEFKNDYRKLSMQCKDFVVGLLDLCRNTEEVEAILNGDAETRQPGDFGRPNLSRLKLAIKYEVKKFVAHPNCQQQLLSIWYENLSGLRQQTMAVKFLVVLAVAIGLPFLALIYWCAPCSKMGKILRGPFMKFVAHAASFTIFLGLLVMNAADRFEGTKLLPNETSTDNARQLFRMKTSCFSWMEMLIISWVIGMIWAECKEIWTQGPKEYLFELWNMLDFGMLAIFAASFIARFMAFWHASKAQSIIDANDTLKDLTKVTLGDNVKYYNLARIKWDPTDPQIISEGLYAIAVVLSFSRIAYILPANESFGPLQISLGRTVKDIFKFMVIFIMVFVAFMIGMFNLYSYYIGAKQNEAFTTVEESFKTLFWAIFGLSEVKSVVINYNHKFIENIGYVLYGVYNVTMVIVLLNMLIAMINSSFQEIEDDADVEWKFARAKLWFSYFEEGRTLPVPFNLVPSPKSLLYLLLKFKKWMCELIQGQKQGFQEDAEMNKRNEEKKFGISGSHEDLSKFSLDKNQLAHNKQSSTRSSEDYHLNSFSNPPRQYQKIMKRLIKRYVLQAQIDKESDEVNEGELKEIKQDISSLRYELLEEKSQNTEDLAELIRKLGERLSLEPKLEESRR
# TRPC6 inh – mouse TRPC6 channel inhibitors, primary screen, cell-based, HEK293, membrane potential dye. Short transient receptor potential channel 6 (Mus musculus), Q61143. ACh-evoked depolarization; active compounds read low. B-score at 10 µM. 310,000 compounds, 1.1% hits. AID 2553, 2010;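 active = B-score under library mean minus 3 SD, initial fluorescence not abnormally high, positive integrated signal ratio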;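 also: B-score derived from integrated fluorescence ratio over the kinetic read; more negative B-score means stronger inhibition of depolarization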
# TRPC4 agonist – activators of mouse TRPC4 channel, primary screen, Fluo4 calcium, HEK293 TRPC4beta/mu-opioid cells; Short transient receptor potential channel 4 (Mus musculus), Q9QUQ5; Fluo4 calcium fluorescence; active compounds read high; B-score at 10 µM; 310,000 compounds, 0.49% hits;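 active = B-score above 5 SD of library B-scores, and initial fluorescence ratio not above library mean plus 5 SD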;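 also: positive B-score marks a calcium rise read as TRPC4 activation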
#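 Assay system: HEK293 stable line with TRPC4beta plus mu-opioid receptor. Times: dye 45 min RT, read 110 s. Measured by: kinetic Fluo4 calcium fluorescence. Measure: B score of integrated ratio. Controls: assay buffer as low control, maximal DAMGO as high control.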
# TRPC4 inh – inhibitors of mouse TRPC4 channel, primary screen, Fluo4 calcium, HEK293 TRPC4beta/mu-opioid cells. Short transient receptor potential channel 4 (Mus musculus), Q9QUQ5. DAMGO-evoked Fluo4 calcium flux; active compounds read low. B-score at 10 µM. 300,000 compounds, 0.39% hits. AID 2247, 2010;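 active = B-score over 3 SD under the library average, no early fluorescence shift, positive overall ratio signal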
#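 Assay system: TRPC4beta/mu-opioid receptor HEK293 cell line; compound dosing: single concentration per test compound; detection: Fluo4 Ca2+ flux fluorescence; evaluation: per-well B score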
# TRPC4 potent – positive allosteric modulators of TRPC4, primary screen, cell-based, mouse TRPC4beta, HEK293 mu-opioid, Fluo-4 calcium; Short transient receptor potential channel 4 (Mus musculus), Q9QUQ5; DAMGO EC20, Fluo-4 Ca2+ flux; active compounds read high; B-score at 10 µM; 310,000 compounds, 0.42% hits;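 active = B-score of calcium response area above 5 SD of library B-scores, with initial fluorescence ratio within 5 SD of library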;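 also: B-score of integrated fluorescence ratio over time as area under calcium response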
# Active calls of the source: *; i = inactive.
SMILES,TRPC6 activator,TRPC6 inh,TRPC4 agonist,TRPC4 inh,TRPC4 potent
Cc1ccc(CN2C3=NCCN3c3ccccc32)cc1,i,i,i,-6*,i
O=C(Cn1c(NCCCO)nc2ccccc21)c1ccc(Br)cc1,i,i,i,-7*,i
C=CCNC(=O)/C(C#N)=C/c1ccc(SC)cc1,i,i,i,i,10*
CC1(C)Cc2c(cnn2-c2cccc(F)c2)C(NC(=O)CCc2cnccn2)C1 (centres undefined),i,i,i,i,i
COc1ccc(C(CNCC(O)COc2c(C)ccc(C)c2C)N(C)C)cc1 (centres undefined),i,i,68*,i,i
Cc1cccc(OCC(=O)Nc2ccc(S(=O)(=O)N3CCN(C)CC3)cc2)c1,i,i,i,i,i
Cc1cccc(C(=O)NC(=S)NNC(=O)Cc2ccccc2)c1,i,i,219*,i,i
O=C(NCc1ccc2c(c1)OCO2)c1ccc2c(c1)N(Cc1c(F)cccc1Cl)C(=O)CS2,i,i,i,i,i
c1ccc(-c2cn(-c3ccccc3)c3[n+]2CCCS3)cc1,i,i,i,i,i
COc1ccc(C2CC(=O)N(CCCN(C)CCc3ccc(OC)c(OC)c3)C2)cc1 (centres undefined),i,i,i,i,13*
COc1cc(/C=N/Nc2nc3ccccc3[nH]2)ccc1O,i,i,i,i,i
O=C(c1ccco1)N1CCN(C(=O)C2CC(=O)N(c3ccccc3)C2)CC1 (centres undefined),i,i,i,i,i
CN(C)C(CNC(=O)c1ccc2nc[nH]c2c1)c1ccccc1 (centres undefined),i,i,142*,i,i
C=CCc1ccccc1OCC(CN1CCCCC1)OC(C)=O (centres undefined),i,i,i,-6*,i
C=CCNc1nc(S(=O)Cc2ccc(C)cc2)nc2c1CCCC2 (centres undefined),i,i,i,i,i
Clc1ccc(-c2c[n+](Cc3cccc(Cl)c3)c3n2CCC3)cc1,i,i,i,-6*,i
COc1ccc(-c2[nH]ncc2-c2ccc(Cl)cc2)c(O)c1,i,i,i,i,i
CC1=C(C(=O)NCCN2CCN(C)CC2)C2(CCC(C)CC2)OC1=O (centres undefined),i,i,i,i,22*
Cc1cccc(C)c1-n1cccc1/C=C1\SC(=S)N(c2cccc(C(=O)O)c2)C1=O,i,i,i,-7*,i
CC1CCC(C(=O)NC(C(=O)NCCCN2CCOCC2)C(C)C)CC1 (centres undefined),i,i,i,i,i
CCn1c2ccccc2c2nnc(NN)nc21,i,i,45*,i,15*
OC(COc1ccc2ccccc2c1)Cn1ccnc1 (centres undefined),i,i,i,i,11*
Cc1ccc(S(=O)(=O)Nc2cccc(C(=O)NC3CCN(Cc4ccccc4)CC3)c2)cc1F,i,i,i,i,i
CCCCc1c(O)nc(SCC(=O)Nc2cccc3ccccc23)n(-c2ccccc2OC)c1=O,i,i,i,-5*,i
CNc1nc(N2CCc3ccccc32)ncc1F,i,i,i,i,47*
SMILES,TRPC6 activator,TRPC6 inh,TRPC4 agonist,TRPC4 inh,TRPC4 potent
CC(=O)CC(=O)NC(=NC1CCCCC1)Nc1nc(C)cc(C)n1,i,i,i,i,i
COc1ccc(-n2cc(CNCCCN3CCCC3=O)c(-c3ccccc3Cl)n2)cc1,i,i,i,i,i
Cc1ccc(NC(=O)CN2CCc3ccccc3C2)cc1F,i,i,i,-7*,i
COc1ccc(-c2nc3ccccc3[nH]2)cc1,i,i,i,i,i
CCc1cc(=O)oc2c(C)c(OC(C)C(=O)NC3CC(C)(C)NC(C)(C)C3)ccc12 (centres undefined),i,i,i,i,i
CSCC[C@H](NC(=O)N1CCn2c1nc1ccccc12)C(=O)NCc1ccc(C)cc1,i,i,i,i,43*
O=C(N/N=C/c1ccsc1)c1ccc2ccccc2n1,i,i,i,i,17*
COc1ccc(OCc2cc(C(=O)N(C)C(C)c3ccon3)no2)c(Cl)c1 (centres undefined),i,i,i,i,i
CN(C)CCC(=O)c1ccc(Cl)cc1,i,i,i,i,i
COc1ccc(SC[C@H](Cc2ccccc2)N2CCN(C)CCC2=O)cc1,i,i,i,-8*,i
Cc1ccc(OCCN(C)C(=O)C2CCC(=O)N(CCCN3CCCC3=O)C2)cc1 (centres undefined),i,i,i,i,i
CC12CCC(=O)N1C(C(=O)Nc1nc(-c3ccccc3Cl)cs1)CS2 (centres undefined),i,i,i,i,i
CC1CCCC(NC(=O)C2CCN(S(=O)(=O)N3CCCCCC3)CC2)C1C (centres undefined),i,i,i,i,i
CCOC(=O)C1=CCN(Cc2ccccc2)CC1,i,i,i,i,i
Cn1c(=O)n(C)c2cc([N+](=O)[O-])c(N3CCN(S(=O)(=O)c4ccc5ccccc5c4)CC3)cc21,i,i,i,i,i
O=C(O)c1ccc(N2CCc3ccccc32)c([N+](=O)[O-])c1,i,i,i,i,i
CCN1CCN(C(=O)C2c3cc(OC)c(OC)cc3C(=O)N(C)C2c2ccc(SC)cc2)CC1 (centres undefined),i,i,67*,i,i
COCCN(C(=S)Nc1c(C)cccc1C)C(C)c1ccco1 (centres undefined),i,i,i,i,i
CCn1cc(CN2CCCC(CO)(Cc3cccc(Cl)c3)C2)cn1 (centres undefined),i,i,i,-6*,i
CCN1CCN(c2ccc(S(=O)(=O)N3CCOCC3)cc2NC(=O)c2ccccc2OC(F)F)CC1,i,i,131*,i,i
CCC(=O)N1CCc2cc(S(=O)(=O)NCCCN(CC)Cc3ccccc3)ccc21,i,i,50*,i,i
CC(C)c1ccc(NC(=O)[C@H](NC(=O)[C@@H]2Cc3ccccc3CN2)c2ccccc2)cc1,i,i,i,i,i
O=C(c1cc2c(s1)-c1ccccc1S(=O)(=O)C2)N1CCN(Cc2ccccc2)CC1,i,i,i,i,10*

# From PubChem BioAssay
